DAT uptake mod: changed hDAT dopamine uptake under cocaine IC80, either direction, primary screen, cocaine antagonist project, cell-based, LLC-PK1 hDAT, [14C]-dopamine uptake, MLSMR; Sodium-dependent dopamine transporter (Homo sapiens), Q01959; LLC-PK1 hDAT cells, [14C]-dopamine uptake with cocaine IC80; actives deviate in either direction; B-score at 10 µM; 110,000 compounds, 1.3% hits; AID 449768, 2010;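 active = Z score or B-score, a plate-position-corrected score, falls beyond the plate's 99.7% confidence bounds, in either direction; inactive = both scores lie inside the 99.7% bounds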;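 also: scored against the spread of the other compound wells on the same plate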
Target sequence (Q01959 whole entry, looked up): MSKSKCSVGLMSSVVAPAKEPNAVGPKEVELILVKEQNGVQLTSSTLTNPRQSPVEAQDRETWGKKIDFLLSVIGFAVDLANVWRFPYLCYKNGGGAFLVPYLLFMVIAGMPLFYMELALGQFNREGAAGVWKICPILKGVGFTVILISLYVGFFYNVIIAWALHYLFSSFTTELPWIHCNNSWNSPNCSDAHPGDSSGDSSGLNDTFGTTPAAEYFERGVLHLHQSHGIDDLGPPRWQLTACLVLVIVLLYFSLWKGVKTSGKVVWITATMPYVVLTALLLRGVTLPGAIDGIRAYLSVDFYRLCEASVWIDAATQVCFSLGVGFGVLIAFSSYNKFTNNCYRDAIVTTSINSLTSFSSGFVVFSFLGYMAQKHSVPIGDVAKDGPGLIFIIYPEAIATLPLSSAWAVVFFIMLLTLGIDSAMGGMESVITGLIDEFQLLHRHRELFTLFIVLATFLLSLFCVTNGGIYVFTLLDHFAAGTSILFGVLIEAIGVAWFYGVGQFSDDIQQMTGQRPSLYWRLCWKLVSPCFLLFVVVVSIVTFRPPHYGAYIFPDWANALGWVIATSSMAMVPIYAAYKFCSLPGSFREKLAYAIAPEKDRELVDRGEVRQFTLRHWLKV
WT yeast gro inh: growth inhibition of WT strain, primary screen, mitochondrial fusion inhibitor project, WT and mutant strains, chemical genetic; mitochondrial fusion phenotypic screen; inhibition, % at 10 µM; 190,000 compounds, 2.1% hits; in the data active = inhibition above about 58%; tested in S. cerevisiae
RAM network inh: inhibitors of the yeast RAM network, primary screen, dse1pr::URA3 reporter, 5-FOA selection; S. cerevisiae dse1pr::URA3 reporter, 5-FOA growth OD615, 2 d; analog-sensitive cbk1-as2 kinase mutant strain; 190,000 compounds, 1.8% hits; inhibition, % at 50 µM;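 active = inhibition above a set limit, 3 SD over mean compound inhibition, cut at about 8.4% in these data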;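 also: 0% = DMSO-only wells with no growth and 100% = 10 µM 1-NA-PP1 full growth; inhibition rescues growth on 5-FOA so higher OD means more RAM inhibition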
Measles CPE: compounds protecting cells from measles virus cytopathic effect, primary screen, measles RdRp inhibitor project, single point, MLSMR library, absorbance; protection (pct of control), % at 4 µM; 140,000 compounds, 1.5% hits; Measles virus-infected cells, CPE protection; in the data active = protection mostly above about 24%, no sharp cut-off; inactive = mostly below about 26%
BB579 growth dn: growth inhibitors of yeast BB579 in restrictive medium, primary screen, yeast lifespan-shortening project, S. cerevisiae. AID 804, 2007. inhibition, % at 10 µM. OD615, 48 h. 140,000 compounds, 0.51% hits;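 active = inhibition above a set limit, 3 SD over the mean compound inhibition, cut at about 44% in these data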
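Assay system: S. cerevisiae DeaD strain BB579 yeast. Medium: CSMM-D restrictive synthetic medium containing dextrose (glucose). Times: 4 h cell preincubation, 48 h compound exposure, 30 °C humidified. Signal: OD615 turbidity measurement. Benchmarks: positive control amphotericin B 10 µg/mL.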
Yeast lifespan up: compounds extending yeast replicative lifespan, primary screen, S. cerevisiae, OD615; S. cerevisiae growth with nicotinamide; deaD strain in restrictive glucose medium; inhibition of the nicotinamide effect, % at 10 µM; 130,000 compounds, 0.68% hits; AID 775, 2007;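 active = inhibition above a set limit, placed 3 SD over the median of all compounds, cut at about 26% in these data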;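 also: 0% = nicotinamide-treated wells and 100% = cells grown without nicotinamide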
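Measured by: optical density (absorbance) at 615 nm; System: modified budding yeast, DeaD strain; Medium: restrictive CSMM-D dextrose medium; Timing: 4 h preincubation then 48 h treatment at 30 °C.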
Starred values were filed as active, the others as inactive; . = no result shown; + = active, no number. Rows were chosen to be rich in hits. Some 6.1% of all compounds tested hit in one or more screens of this group.

SMILES	DAT uptake mod	WT yeast gro inh	RAM network inh	Measles CPE	BB579 growth dn	Yeast lifespan up
CN1CCN(C(=O)c2cnn3c2NC(c2ccccc2)CC3C(F)(F)F)CC1 (stereo not given)	.	5	0	.	.	.
Cc1c(Cl)c([N+](=O)[O-])nn1CCCC(=O)Nc1c(C)n(C)n(-c2ccccc2)c1=O	.	1	1	.	.	.
C/C(CC(=O)Nc1ccc2c(c1)OCO2)=N\NC(=O)OC(C)(C)C	.	-15	3	.	.	.
C=CCn1c(CNC(=O)c2ccccc2F)nnc1SCc1nc2ccccc2c(=O)[nH]1	.	-6	3	.	.	.
N#Cc1nc(Cc2cccc3ccccc23)oc1N1CCOCC1	0.046	.	1	9	-10	-10
COc1ccc(CC(=O)OCc2nnc(-c3ccccc3)o2)cc1	.	12	-1	.	.	.
CC(=O)Nc1ccc(NC(=O)C(C)OC(=O)c2ccc(C)s2)cc1 (stereo not given)	.	0	2	.	.	.
Cc1cc(N2C(=O)CC(Cc3ccccc3)C2=O)no1 (stereo not given)	2.3	2	4	11	-9	+
CCCCNC(=O)C1CCCN1C(=O)NC1CCCCC1 (stereo not given)	-7.9*	3	2	13	-37	.
Cc1ccc(C(=O)NC(=S)/C=C2\N(C)c3ccccc3C2(C)C)cc1	.	67*	5	26	24	0
Cc1ccc2[nH]nc(C(=O)N3CCCC(C(=O)c4ccc(Cl)cc4)C3)c2c1 (stereo not given)	.	13	2	.	.	.
O=C1NC2(CCCCC2)N=C1c1ccc(F)cc1	-0.98	9	1	6	-52	-7
Cc1cc(C(=O)N/N=C/c2cccc([N+](=O)[O-])c2O)n[nH]1	.	12	3	17	44*	-3
CCCCCC(=O)N1CC2(CC(c3cccc(NC(=O)COc4ccc(Cl)cc4)c3)=NO2)C[C@@H]1C(N)=O (stereo not given in full)	3.1*	.	.	.	.	.
CC(=O)c1ccc2c(c1)C1C=CCC1C(C(=O)O)N2 (stereo not given)	.	12	5	.	.	.
c1cncc(-c2nc(NCc3ccco3)c3ccccc3n2)c1	-0.031	-6	0	2	-53	-12
CNc1ccc(/C=C(\CCC(=O)O)c2nc3ccccc3s2)cc1[N+](=O)[O-]	.	-14	11*	11	-41	-1
CC1=NN(Cc2ccccc2)C(=O)C1C(c1ccccc1)C(C#N)C#N (stereo not given)	0.48	-5	2	26	-26	38*
O=C(CS(=O)(=O)c1cn(Cc2cccc(F)c2)c2ccccc12)N1CCOCC1	0.25	4	9.3*	7	-12	-5
N#CC(C(=O)NC1CCCCC1)=C1CCCCCC1	.	-1	1	34*	-40	8
Cc1ccc(Cl)c(OC(=O)c2ccc(N3CCOCC3)c([N+](=O)[O-])c2)c1	.	33	5	17	-3	-6
Cn1cccc1Cc1nnc(SCC(=O)Nc2ccc(F)cc2F)n1-c1ccc(F)cc1	-8.4*	-9	5	8	-10	-5
Cc1nn(-c2ccccc2Cl)c(Cl)c1/C=N/Nc1cccc(C(=O)O)c1	.	-14	4	9	29	-10
Cc1ccc(-c2nc(NCc3ccco3)c3ccccc3n2)cc1	.	67*	0	25	-17	-9
CCOC(=O)c1cnn(-c2sc(C(=O)OCC)c(C)c2C(=O)OCC)c1N	-2.5*	.	.	.	.	.
SMILES	DAT uptake mod	WT yeast gro inh	RAM network inh	Measles CPE	BB579 growth dn	Yeast lifespan up
Cc1cccc(C)c1OCC(=O)Nc1ccc(N2CCOCC2)cc1	.	-2	2	.	.	.
CCOC(=O)Cn1nc(C)n(-c2ccccc2)c1=O	-1.3	-3	0	19	-45	-2
CC(C)NC(=O)C1CCCN(c2nnc(-n3cccc3)s2)C1 (stereo not given)	0.72	4	1	3	-6	4
CSc1ccccc1NC(=S)N/N=C/c1cccn1Cc1ccc(F)cc1	.	65*	8	.	.	.
c1ccc(-c2nc(NCc3ccco3)c3oc4ccccc4c3n2)cc1	-0.004	-6	11*	0	-51	-8
O=C(O)c1cccc(S(=O)(=O)Nc2ccc(O)c(Sc3nc4ccccc4s3)c2)c1	.	13	5	.	.	.
O=C(Nc1ccc(N2CCCC2)c(Cl)c1)c1ccc([N+](=O)[O-])o1	.	86*	1	.	.	.
CN1C(c2ccc(F)cc2)=CS/C1=C(\C#N)c1nnc2n1-c1ccccc1SC2	0.79	15	2	31*	-17	-21
Fc1ccccc1COc1ccc(/C=N/NC(=S)NCc2ccccc2)cc1	-0.38	8	5	12	-35	.
Cc1ccc(-c2nn(-c3ccccc3)cc2C(=O)Nc2ccc(C(=O)O)cc2)cc1	.	-5	9.6*	.	.	.
CCOC(=O)c1cc(NC(=O)CSc2nnc(CN3CCOCC3)n2C)ccc1Cl	-8.9*	-13	3	5	-42	.
O=C(NC1CCCC1)C(c1cccs1)N(C(=O)c1ccco1)c1ccc2c(c1)OCO2 (stereo not given)	-0.098	-1	0	15	-20	.
O=C(Nc1ccccc1)C1=C[C@@H](c2ccc(C(F)(F)F)cc2)C[C@@H](OCc2ccc(CO)cc2)O1	-0.056	63*	9.7*	.	.	.
CCc1ccccc1NC(=O)Nc1cccn(Cc2ccccc2F)c1=O	.	5	2	.	.	.
CN(c1ccccc1)c1ccc(/C=C(\CCC(=O)O)c2nc3ccccc3s2)cc1[N+](=O)[O-]	.	24	6	9	-11	-5
Cc1ccc(C2OC34CCCCCC3C(C#N)(C(=N)O4)C2(C#N)C#N)cc1 (stereo not given)	.	6	1	52*	5	-2
CCNC(=S)N/N=C/c1cccc(OCc2c(F)cccc2Cl)c1	.	69*	5	3	2	-5
CCCC1=C(C(=O)OCC)C(c2ccc(NC(C)=O)cc2)NC(=O)N1 (stereo not given)	-0.33	61*	3	10	-29	-12
CSc1ccccc1NC(=S)N/N=C/c1cccn1Cc1cccc(C)c1	.	63*	6	.	.	.
Cc1cc(C(=O)OCC(=O)c2cccc([N+](=O)[O-])c2)c2ccccc2n1	.	0	0	3	-26	-7
CCOC(=O)C1CN(S(=O)(=O)c2ccc(OC)cc2)c2cc(S(=O)(=O)CC)ccc2O1 (stereo not given)	-7.9*	-5	3	10	-29	-13
COc1ccc(N/C(N)=N/c2nc(CSc3ccc(C)cc3)cc(=O)[nH]2)cc1	.	80*	4	3	-44	1
COC(=O)c1c(N2C(=O)Nc3ccccc3N2O)sc(C)c1C	.	-12	-1	.	.	.
C=CCn1c(SCC(=O)OCC)nc2cc(C(=O)NCc3ccco3)ccc2c1=O	.	10	3	2	-31	-8
